Data published in ChEMBL document CHEMBL4627400, “Discovery of Dihydropyrrolo[1,2-a]pyrazin-3(4H)-one-Based Second-Generation GluN2C- and GluN2D-Selective Positive Allosteric Modulators (PAMs) of the N-Methyl-d-Aspartate (NMDA) Receptor” (J Med Chem, 2020).
Values after ≈ are worked out from the molar mass of the structure shown.

Key:
[1] = target: T1, Glutamate NMDA receptor; Grin1/Grin2a (Rattus norvegicus, UniProt P35439+Q00959); test: Positive allosteric modulation of recombinant rat GluN1a/GluN2A receptor expressed in Xenopus laevis oocytes assessed as increase in glycine/L-glutamate-induced channel current at 10 to 30 uM by two-electrode voltage clamp method relative to control; format: cell-based
Procedure, shortened: (§1)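 TEVC at −40 mV, 23 °C, in 90 NaCl/1 KCl/0.5 BaCl/0.005 EDTA/10 HEPES (mM), pH 7.4. Oocytes expressed rat GluN1/GluN2A or GluN1/GluN2B. […] Some GluN2A oocytes were BAPTA-loaded. 4–17 oocytes from 1–3 frogs.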

[2] = target: T2, Glutamate NMDA receptor; Grin1/Grin2b (Rattus norvegicus, UniProt P35439+Q00960); test: Positive allosteric modulation of recombinant rat GluN1a/GluN2B receptor expressed in Xenopus laevis oocytes assessed as increase in glycine/L-glutamate-induced channel current at 10 to 30 uM by two-electrode voltage clamp method relative to control; format: cell-based; procedure, shortened: as §1
[3] = target: T3, Glutamate NMDA receptor; Grin1/Grin2c (Rattus norvegicus) (UniProt P35439+Q00961); test: Positive allosteric modulation of recombinant rat GluN1a/GluN2C receptor expressed in Xenopus laevis oocytes assessed as increase in glycine/L-glutamate-induced channel current by measuring log of doubling concentration by two-electrode voltage clamp method; format: cell-based
Procedure, shortened: (§2)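 Oocytes expressing rat GluN1/GluN2C or GluN2D, held at −40 mV in HEPES-buffered Ba2+ solution, pH 7.4, 23 °C. Current given as percent of agonist-alone response. Doubling concentration is the concentration giving 2-fold response; reported as […] log. 6–19 oocytes from 2–3 frogs.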

[4] = target: T4, Ionotropic glutamate receptor NMDA 1/2D (Rattus norvegicus) (UniProt P35439+Q62645); test: Positive allosteric modulation of recombinant rat GluN1a/GluN2D receptor expressed in Xenopus laevis oocytes assessed as increase in glycine/L-glutamate-induced channel current at 30 uM by two-electrode voltage clamp method relative to control; format: cell-based
Procedure, shortened: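 Oocytes expressing rat GluN1/GluN2C or GluN2D, held at −40 mV in HEPES-buffered Ba2+ solution, pH 7.4, 23 °C. […] Current given as percent of agonist-alone response. […] Doubling concentration is the concentration giving 2-fold response; reported as […] log. 6–19 oocytes from 2–3 frogs.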

[5] = target: T3, Glutamate NMDA receptor; Grin1/Grin2c (Rattus norvegicus); test: Positive allosteric modulation of recombinant rat GluN1a/GluN2C receptor expressed in Xenopus laevis oocytes assessed as increase in glycine/L-glutamate-induced channel current at 30 uM by two-electrode voltage clamp method relative to control; format: cell-based; procedure, shortened: as §2
[6] = target: T3, Glutamate NMDA receptor; Grin1/Grin2c (Rattus norvegicus); test: Positive allosteric modulation of recombinant rat GluN1a/GluN2C receptor expressed in Xenopus laevis oocytes assessed as change in 30 uM glycine/0.5 uM L-glutamate-induced channel current at 30 uM by two-electrode voltage clamp method (reference value: 54 +/- 1%); format: cell-based
Procedure, shortened: (§3)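 Oocytes expressing rat GluN1/GluN2C or GluN1/GluN2D, TEVC at −40 mV, pH 7.4, 23 °C. […] 30 μM glycine in all solutions per footnote. Vehicle versus drug compared by paired t-test; mean ± SEM.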

[7] = target: T4, Ionotropic glutamate receptor NMDA 1/2D (Rattus norvegicus); test: Positive allosteric modulation of recombinant rat GluN1a/GluN2D receptor expressed in Xenopus laevis oocytes assessed as change in 30 uM glycine/0.5 uM L-glutamate-induced channel current at 30 uM by two-electrode voltage clamp method (reference value: 54 +/- 1%); format: cell-based; procedure, shortened: as §3
[8] = Aqueous solubility of the compound at pH 7.4 after 30 mins by nephelometric analysis; format: physicochemical; settings: buffer
[9] = target: T1, Glutamate NMDA receptor; Grin1/Grin2a; test: Positive allosteric modulation of recombinant rat GluN1a/GluN2A receptor expressed in Xenopus laevis oocytes assessed as change in 30 uM glycine/3 uM L-glutamate-induced channel current at 30 uM by two-electrode voltage clamp method (reference value: 40 +/- 4%); format: cell-based
[10] = target: T2, Glutamate NMDA receptor; Grin1/Grin2b; test: Positive allosteric modulation of recombinant rat GluN1a/GluN2B receptor expressed in Xenopus laevis oocytes assessed as change in 30 uM glycine/3 uM L-glutamate-induced channel current at 30 uM by two-electrode voltage clamp method (reference value: 84 +/- 1%); format: cell-based; settings: read-out: %max
[11] = target: Glutamate NMDA receptor; Grin1/Grin2c (Rattus norvegicus, UniProt P35439+Q00961)
[12] = target: Ionotropic glutamate receptor NMDA 1/2D (Rattus norvegicus, UniProt P35439+Q62645)
[13] = target: T4, Ionotropic glutamate receptor NMDA 1/2D (Rattus norvegicus); test: Positive allosteric modulation of recombinant rat GluN1a/GluN2D receptor expressed in Xenopus laevis oocytes assessed as increase in 10 uM glycine/L-glutamate-induced channel current at 30 uM in presence of NMDAR antagonist DL-APV by two-electrode voltage clamp method relative to control; format: cell-based
Procedure, shortened: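 GluN1/GluN2D oocytes, TEVC at −40 mV. 30 μM compound applied with 10 μM glycine plus 50 μM DL-APV (glutamate-site antagonist).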

[14] = target: T2, Glutamate NMDA receptor; Grin1/Grin2b; test: Positive allosteric modulation of recombinant rat GluN1a/GluN2B receptor expressed in Xenopus laevis oocytes assessed as change in 30 to 100 uM glycine/3 uM L-glutamate-induced channel current at 30 uM by two-electrode voltage clamp method (reference value: 79 +/- 1%); format: cell-based; settings: read-out: %max
[15] = target: T4, Ionotropic glutamate receptor NMDA 1/2D (Rattus norvegicus); test: Positive allosteric modulation of recombinant rat GluN1a/GluN2D receptor expressed in Xenopus laevis oocytes assessed as change in […]/0.3 uM L-glutamate-induced channel current at 30 uM by two-electrode voltage clamp method (reference value: 29 +/- 2%); format: cell-based; procedure, shortened: as §3
[16] = target: T1, Glutamate NMDA receptor; Grin1/Grin2a; test: Positive allosteric modulation of recombinant rat GluN1a/GluN2A receptor expressed in Xenopus laevis oocytes assessed as change in 30 to 100 uM glycine/3 uM L-glutamate-induced channel current at 30 uM by two-electrode voltage clamp method (reference value: 46 +/- 5%); format: cell-based
[17] = target: T3, Glutamate NMDA receptor; Grin1/Grin2c (Rattus norvegicus); test: Positive allosteric modulation of recombinant rat GluN1a/GluN2C receptor expressed in Xenopus laevis oocytes assessed as change in […]/0.3 uM L-glutamate-induced channel current at 30 uM by two-electrode voltage clamp method (reference value: 19 +/- 3%); format: cell-based; procedure, shortened: as §3
[18] = target: T4, Ionotropic glutamate receptor NMDA 1/2D (Rattus norvegicus); test: Positive allosteric modulation of recombinant rat GluN1a/GluN2D receptor expressed in Xenopus laevis oocytes assessed as increase in glycine/10 uM L-glutamate-induced channel current at 30 uM in presence of NMDAR antagonist 7-CKA by two-electrode voltage clamp method relative to control; format: cell-based
[19] = Fraction unbound in rat plasma at 1 uM measured after 60 mins by equilibrium dialysis based LC/MS/MS analysis; format: ADME, cell-free
[20] = Protein binding in rat plasma at 1 uM measured after 60 mins by equilibrium dialysis based LC/MS/MS analysis; format: ADME, cell-free; settings: read-out: PPB (converted)
[21] = Half life in C57Bl/6 mouse at 20 mg/kg, ip by LC/MS/MS analysis; format: ADME, organism-based; settings: in vivo
[22] = Cmax in C57Bl/6 mouse at 20 mg/kg, ip by LC/MS/MS analysis; format: ADME, organism-based; parameters: dose 20 mg/kg, route intraperitoneal; settings: in vivo
[23] = Ratio of drug level in brain to plasma in C57Bl/6 mouse at 20 mg/kg, ip by LC/MS/MS analysis; format: ADME, organism-based; settings: read-out: BPR

T1 sequence (Q00959 whole entry, other chains not shown): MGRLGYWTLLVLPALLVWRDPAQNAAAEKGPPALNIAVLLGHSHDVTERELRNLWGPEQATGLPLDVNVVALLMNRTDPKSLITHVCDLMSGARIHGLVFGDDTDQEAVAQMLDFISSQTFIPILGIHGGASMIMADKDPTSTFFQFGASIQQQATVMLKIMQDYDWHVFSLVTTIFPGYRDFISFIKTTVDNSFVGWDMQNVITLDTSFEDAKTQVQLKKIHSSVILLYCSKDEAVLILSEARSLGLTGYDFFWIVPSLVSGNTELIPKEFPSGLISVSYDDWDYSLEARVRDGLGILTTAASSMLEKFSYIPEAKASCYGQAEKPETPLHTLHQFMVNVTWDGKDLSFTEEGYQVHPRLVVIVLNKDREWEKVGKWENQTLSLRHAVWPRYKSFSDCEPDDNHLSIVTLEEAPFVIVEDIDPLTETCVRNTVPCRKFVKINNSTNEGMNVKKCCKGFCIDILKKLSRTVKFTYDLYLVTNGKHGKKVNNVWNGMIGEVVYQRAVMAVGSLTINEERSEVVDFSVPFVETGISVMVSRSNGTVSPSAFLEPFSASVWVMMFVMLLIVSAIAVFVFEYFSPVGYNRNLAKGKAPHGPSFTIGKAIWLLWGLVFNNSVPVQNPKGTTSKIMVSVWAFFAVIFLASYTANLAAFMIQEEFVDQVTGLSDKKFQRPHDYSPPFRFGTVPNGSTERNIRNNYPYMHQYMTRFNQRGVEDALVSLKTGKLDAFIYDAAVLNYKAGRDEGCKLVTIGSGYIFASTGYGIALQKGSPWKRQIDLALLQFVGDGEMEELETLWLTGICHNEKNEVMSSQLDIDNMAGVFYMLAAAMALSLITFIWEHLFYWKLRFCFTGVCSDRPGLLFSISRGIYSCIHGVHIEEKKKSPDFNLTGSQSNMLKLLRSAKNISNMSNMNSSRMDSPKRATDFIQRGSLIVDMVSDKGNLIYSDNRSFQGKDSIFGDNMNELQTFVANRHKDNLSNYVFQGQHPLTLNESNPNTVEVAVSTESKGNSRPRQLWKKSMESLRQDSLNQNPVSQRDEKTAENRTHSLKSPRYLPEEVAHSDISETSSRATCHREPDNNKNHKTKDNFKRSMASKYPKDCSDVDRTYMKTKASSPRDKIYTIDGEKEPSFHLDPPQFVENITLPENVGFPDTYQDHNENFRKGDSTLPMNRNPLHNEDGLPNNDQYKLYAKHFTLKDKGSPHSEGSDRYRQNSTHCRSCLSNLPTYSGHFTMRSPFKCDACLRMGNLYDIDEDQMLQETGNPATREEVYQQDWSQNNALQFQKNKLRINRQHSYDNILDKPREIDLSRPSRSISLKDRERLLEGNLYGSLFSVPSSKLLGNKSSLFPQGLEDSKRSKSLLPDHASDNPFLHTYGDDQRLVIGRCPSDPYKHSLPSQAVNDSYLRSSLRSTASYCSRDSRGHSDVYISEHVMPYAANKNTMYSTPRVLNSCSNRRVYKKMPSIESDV
T2 sequence (Q00960 whole entry, other chains not shown): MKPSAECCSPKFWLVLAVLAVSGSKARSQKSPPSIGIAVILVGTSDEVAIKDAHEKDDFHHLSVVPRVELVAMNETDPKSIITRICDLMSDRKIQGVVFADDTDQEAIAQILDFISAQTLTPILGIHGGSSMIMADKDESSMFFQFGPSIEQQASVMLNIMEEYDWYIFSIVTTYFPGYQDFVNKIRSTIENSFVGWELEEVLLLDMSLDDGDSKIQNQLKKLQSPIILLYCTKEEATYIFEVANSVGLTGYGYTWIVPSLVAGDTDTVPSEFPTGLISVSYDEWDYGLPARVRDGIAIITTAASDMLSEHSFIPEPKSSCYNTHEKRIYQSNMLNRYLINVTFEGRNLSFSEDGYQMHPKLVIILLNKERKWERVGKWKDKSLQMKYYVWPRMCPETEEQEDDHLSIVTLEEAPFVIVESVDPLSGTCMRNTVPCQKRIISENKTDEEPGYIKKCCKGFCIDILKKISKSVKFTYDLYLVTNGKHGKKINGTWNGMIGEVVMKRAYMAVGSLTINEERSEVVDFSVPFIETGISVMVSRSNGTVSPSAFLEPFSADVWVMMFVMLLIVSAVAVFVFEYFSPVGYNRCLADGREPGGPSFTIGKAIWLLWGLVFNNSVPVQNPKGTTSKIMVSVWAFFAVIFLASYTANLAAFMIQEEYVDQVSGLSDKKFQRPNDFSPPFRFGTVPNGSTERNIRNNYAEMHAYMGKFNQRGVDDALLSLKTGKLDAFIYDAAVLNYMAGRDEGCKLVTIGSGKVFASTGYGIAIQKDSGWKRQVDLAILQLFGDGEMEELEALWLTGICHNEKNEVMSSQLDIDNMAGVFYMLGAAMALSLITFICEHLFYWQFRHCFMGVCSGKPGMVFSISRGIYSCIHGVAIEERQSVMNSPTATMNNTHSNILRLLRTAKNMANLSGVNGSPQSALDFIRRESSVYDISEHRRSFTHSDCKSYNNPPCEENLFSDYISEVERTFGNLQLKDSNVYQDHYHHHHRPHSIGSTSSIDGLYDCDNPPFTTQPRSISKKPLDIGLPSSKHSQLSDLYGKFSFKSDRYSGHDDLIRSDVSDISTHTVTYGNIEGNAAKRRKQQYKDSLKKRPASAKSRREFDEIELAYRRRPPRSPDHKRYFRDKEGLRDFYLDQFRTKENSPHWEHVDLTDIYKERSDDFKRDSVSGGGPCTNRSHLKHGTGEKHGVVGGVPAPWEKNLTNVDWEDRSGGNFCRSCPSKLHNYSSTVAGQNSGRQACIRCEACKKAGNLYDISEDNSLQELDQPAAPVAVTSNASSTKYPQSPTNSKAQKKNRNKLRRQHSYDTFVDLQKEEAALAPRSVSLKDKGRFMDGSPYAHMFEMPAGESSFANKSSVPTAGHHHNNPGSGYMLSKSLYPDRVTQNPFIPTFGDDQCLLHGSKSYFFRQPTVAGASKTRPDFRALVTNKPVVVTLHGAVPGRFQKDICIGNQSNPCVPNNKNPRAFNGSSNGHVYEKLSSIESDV

Structure (SMILES)	Activity [1]	Activity [2]	%max [4] [%]	%max [5] [%]	solubility kinetic at 0.5 h [8] [µM]	EC50 [11] [µM]	EC50 [12] [µM]	other results
COc1ccc(OCC2c3ccc(OC)cc3CC(=O)N2CC(F)(F)F)cc1 (configuration not stated)	Not Active	Not Active	160	330				log(activity) [3]: > -4.5
COc1ccc(OC[C@@H]2c3cccn3CC(=O)N2Cc2cccc(F)c2)cc1	Not Active	Not Active	88	100	74 (≈ 28.2 µg/mL)			%max [6]: 57%; %max [7]: 72%; %max [9]: 45%; activity at 30 µM [10]: 85%
COc1ccc(OCC2c3cccn3CC(=O)N2Cc2cccc(C(F)(F)F)c2)cc1 (configuration not stated)	Not Active	Not Active	400	300	57 (≈ 24.5 µg/mL)	1.26	1.58	
COc1ccc(OC[C@H]2c3cccn3CC(=O)N2Cc2cccc(C(F)(F)F)c2)cc1	Not Active	Not Active	330	280	57 (≈ 24.5 µg/mL)	0.794	0.794	
COc1ccc(OC[C@@H]2c3cccn3CC(=O)N2Cc2cccc(C(F)(F)F)c2)cc1	Not Active	Not Active	88	84	57 (≈ 24.5 µg/mL)			
COc1ccc(OCC2c3sccc3CCN2C(=O)c2cccc(Cl)c2)cc1 (configuration not stated)	Not Active	Not Active	350	280	46 (≈ 19 µg/mL)	3.98	3.98	
COc1ccc(OC[C@@H]2c3cccn3CCN2C(=O)c2cccc(C(F)(F)F)c2)cc1	Not Active	Not Active	98	99	58 (≈ 25 µg/mL)			
COc1ccc(OC[C@H]2c3cccn3CCN2C(=O)c2cccc(C(F)(F)F)c2)cc1	Not Active	Not Active	540	460	58 (≈ 25 µg/mL)	1.26	1.26	
COc1ccc(OC[C@H]2c3cccn3CC(=O)N2Cc2cccc(F)c2)cc1			390	410	74 (≈ 28.2 µg/mL)	3.16	3.16	Activity [13]: 2.5%; activity at 30 µM [14]: 77%; %max [15]: 55%; %max [16]: 53%; %max [17]: 48%; Activity [18]: 0.4%
COc1ccc(OCC2c3cccn3CCN2C(=O)c2cccc(Cl)c2)cc1 (configuration not stated)	Not Active	Not Active	370	370	36 (≈ 14.3 µg/mL)	2.51	3.16	
COc1ccc(OC[C@H]2c3cccn3CCN2C(=O)c2cccc(Cl)c2)cc1	Not Active	Not Active	450	410	36 (≈ 14.3 µg/mL)	2	2	
COc1ccc(OCC2c3cccn3CCN2C(=O)c2cccc(C(F)(F)F)c2)cc1 (configuration not stated)	Not Active	Not Active	290	380	58 (≈ 25 µg/mL)	1.58	2	
COc1ccc(OC[C@@H]2c3cccn3CCN2C(=O)c2cccc(Cl)c2)cc1	Not Active	Not Active	99	98	36 (≈ 14.3 µg/mL)			
COc1ccc(OCC2c3cc(OC)c(OC)cc3CCN2C(=O)c2cccc(Cl)c2)cc1 (configuration not stated)			220	230				fraction unbound at 1 h, 1 µM [19]: < 0.0001; fraction unbound at 1 h, 1 µM [20]: < 0.001; half-life [21]: 1.35 h; Cmax [22]: 2160 nM; Kp [23]: 6.7
COc1ccc(OCC2c3ccsc3CCN2C(=O)c2cccc(Cl)c2)cc1 (configuration not stated)	Not Active	Not Active	340	330		3.98	5.01	
